# Assays:
# [1] = Drug metabolism in C57BL/6J mouse primary hepatocytes assessed as Cytochrome P450-mediated formation of 3-OHD3NVP at 10 uM incubated for 24 hrs by uHPLC-MS analysis; type: ADME, cell-based
# How it was run: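 Fresh hepatocytes from male C57BL/6J mice (8–13 weeks), adhered overnight, then 10 μM substrate or vehicle (0.1% DMSO) for 24 h. Medium extracted with acetonitrile (50% final), dried, reconstituted in methanol; uHPLC-Orbitrap targeted SIM plus PRM (monooxygenated metabolites) or high-resolution ions (O-glucuronides, 459.1510/462.1700 ±5 ppm); four experimental replicates.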
# Cytochrome P450 [2] = test: Drug metabolism in human primary hepatocytes assessed as Cytochrome P450-mediated formation of 2-OHNVP at 10 uM incubated for 24 to 48 hrs by uHPLC-MS analysis; type: ADME, cell-based
# How it was run: (§1)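 Cryoplateable pooled human hepatocytes (10 mixed-sex donors per pool, three lots), adhered overnight, then 10 μM substrate or vehicle (0.1% DMSO) for 24 or 48 h in InVitroGRO CP medium. Medium extracted with 50% acetonitrile, dried, reconstituted in methanol; uHPLC-Orbitrap MS/MS for monooxygenated metabolites, high-resolution MS for O-glucuronide.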
# Cytochrome P450 [3] = test: Drug metabolism in human primary hepatocytes assessed as Cytochrome P450-mediated formation of 8-OHNVP at 10 uM incubated for 24 to 48 hrs by uHPLC-MS analysis; type: ADME, cell-based; how it was run: as §1
# Cytochrome P450 2C8 = target: T1, Cytochrome P450 2C8 (Homo sapiens, UniProt P10632); test: Drug metabolism assessed as human CYP2C8-mediated formation of 12-OHNVP at 10 uM […] by uHPLC-MS analysis; type: ADME; settings: recombinant enzyme
# T1 sequence (P10632 whole entry): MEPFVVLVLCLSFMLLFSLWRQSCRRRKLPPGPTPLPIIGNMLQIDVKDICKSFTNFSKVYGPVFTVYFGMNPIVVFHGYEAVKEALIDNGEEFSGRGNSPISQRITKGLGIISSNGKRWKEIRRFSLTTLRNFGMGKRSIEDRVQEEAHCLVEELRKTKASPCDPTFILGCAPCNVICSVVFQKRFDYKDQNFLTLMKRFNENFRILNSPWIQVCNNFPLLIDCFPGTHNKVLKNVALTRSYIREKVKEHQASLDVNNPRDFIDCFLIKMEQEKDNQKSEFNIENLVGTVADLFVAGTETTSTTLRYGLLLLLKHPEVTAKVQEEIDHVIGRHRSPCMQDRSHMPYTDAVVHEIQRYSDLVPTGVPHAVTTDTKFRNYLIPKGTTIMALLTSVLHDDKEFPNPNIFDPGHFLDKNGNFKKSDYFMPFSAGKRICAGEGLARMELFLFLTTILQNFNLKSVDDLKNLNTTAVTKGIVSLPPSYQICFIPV
# How it was run: (§2)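 Insect-cell microsomes with single cDNA-expressed human P450 (100 nM) in 0.1 M potassium phosphate; 10 μM substrate prewarmed 5 min at 37 °C with NADPH-regenerating system, reaction started by adding microsomes; 30 min at 37 °C, 0.1% DMSO. Stopped, dried, reconstituted in methanol; triple-quadrupole SRM (12-OH 283.1→223.0, 2-OH 283.1→160.9, 3-OH 283.1→241.9), peak height; three replicates, mean ± SD.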
# Cytochrome P450 2D6 = Cytochrome P450 2D6 (Homo sapiens, UniProt P10635); test: Drug metabolism assessed as human CYP2D6-mediated formation of 12-OHNVP at 10 uM pre-incubated for 30 mins followed by addition of NADPH regenerating reagents by uHPLC-MS analysis; type: ADME; settings: recombinant enzyme; how it was run: as §2
# Chain of Cytochrome P450 2D6 (P10635 whole entry): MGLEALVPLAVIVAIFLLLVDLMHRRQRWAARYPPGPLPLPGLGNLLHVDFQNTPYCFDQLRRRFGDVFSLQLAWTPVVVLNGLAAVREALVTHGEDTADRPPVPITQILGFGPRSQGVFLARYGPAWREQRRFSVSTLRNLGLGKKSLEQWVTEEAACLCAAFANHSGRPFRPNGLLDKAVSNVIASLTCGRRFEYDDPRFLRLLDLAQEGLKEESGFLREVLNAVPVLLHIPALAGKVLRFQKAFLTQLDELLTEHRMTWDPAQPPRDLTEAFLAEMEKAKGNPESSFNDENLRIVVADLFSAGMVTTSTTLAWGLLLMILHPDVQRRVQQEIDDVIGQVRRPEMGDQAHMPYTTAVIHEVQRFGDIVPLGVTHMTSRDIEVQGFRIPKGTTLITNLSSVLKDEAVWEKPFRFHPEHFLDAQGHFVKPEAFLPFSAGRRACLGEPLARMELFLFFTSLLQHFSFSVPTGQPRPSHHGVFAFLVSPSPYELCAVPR
# Cytochrome P450 3A4 [4] = target: T2, Cytochrome P450 3A4 (Homo sapiens, UniProt P08684); test: Drug metabolism assessed as human CYP3A4-mediated formation of 12-OHNVP at 10 uM pre-incubated for 30 mins followed by addition of NADPH regenerating reagents by uHPLC-MS analysis; type: ADME; settings: recombinant enzyme; how it was run: as §2
# T2 sequence (P08684 whole entry): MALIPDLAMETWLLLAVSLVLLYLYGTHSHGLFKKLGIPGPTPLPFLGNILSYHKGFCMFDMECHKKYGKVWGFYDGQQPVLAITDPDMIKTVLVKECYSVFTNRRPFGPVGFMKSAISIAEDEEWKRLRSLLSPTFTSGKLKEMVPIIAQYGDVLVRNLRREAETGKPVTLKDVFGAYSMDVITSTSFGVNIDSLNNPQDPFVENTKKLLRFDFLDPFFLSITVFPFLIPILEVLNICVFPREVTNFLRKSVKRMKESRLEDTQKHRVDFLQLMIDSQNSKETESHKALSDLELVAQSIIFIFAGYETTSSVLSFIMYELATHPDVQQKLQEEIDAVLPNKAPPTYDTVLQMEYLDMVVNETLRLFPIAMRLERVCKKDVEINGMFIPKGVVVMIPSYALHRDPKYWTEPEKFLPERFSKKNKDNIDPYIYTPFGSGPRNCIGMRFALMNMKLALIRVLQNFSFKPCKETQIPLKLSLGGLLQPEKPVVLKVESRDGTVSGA
# Cytochrome P450 3A4 [5] = target: T2, Cytochrome P450 3A4; test: Drug metabolism assessed as human CYP3A4-mediated formation of 2-OHNVP at 10 uM pre-incubated for 30 mins followed by addition of NADPH regenerating reagents by uHPLC-MS analysis; type: ADME; settings: recombinant enzyme; how it was run: as §2
# Cytochrome P450 [6] = test: Drug metabolism in human liver microsomes assessed as Cytochrome P450-mediated formation of 2-OHNVP formation at 5 to 400 uM in presence of NADPH regenerating reagents by uHPLC-MS/MS analysis; type: ADME
# How it was run: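 Pooled human liver microsomes (2.5 mg/mL) with NADPH-regenerating system, substrate 5–400 μM, 30 min at 37 °C, 0.1% DMSO (0.2% at 400 μM); 2- and 3-OH metabolites by uHPLC-MS/MS Orbitrap; three replicates, mean ± SD.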
# Hepatocyte [7] = test: Induction of change in Igfbp1 protein expression in C57BL/6J mouse primary hepatocytes at 400 uM incubated for 8 hrs by relative-quantitation label-free proteomics analysis relative to NVP; type: cell-based
# How it was run: (§3)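 Fresh primary hepatocytes from male C57BL/6J mice aged 8–13 weeks, adhered overnight, then given fresh medium containing compound (400 μM), NVP (400 μM) or vehicle (0.2% DMSO) for 8 h. Lysate reduced (DTT) and alkylated (iodoacetamide), acetone-precipitated and digested with trypsin. Label-free Top10 nanoLC-MS with precursor ion area quantitation; unpaired t test P values, Cohen's d effect size.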
# Hepatocyte [8] = test: Induction of change in Endog protein expression in C57BL/6J mouse primary hepatocytes at 400 uM incubated for 8 hrs by relative-quantitation label-free proteomics analysis relative to NVP; type: cell-based; how it was run: as §3
# Hepatocyte [9] = test: Induction of change in Acy3 protein expression in C57BL/6J mouse primary hepatocytes at 400 uM incubated for 8 hrs by relative-quantitation label-free proteomics analysis relative to NVP; type: cell-based; how it was run: as §3
# Hepatocyte [10] = test: Induction of change in Sirt5 protein expression in C57BL/6J mouse primary hepatocytes at 400 uM incubated for 8 hrs by relative-quantitation label-free proteomics analysis relative to NVP; type: cell-based; how it was run: as §3
# Hepatocyte [11] = test: Induction of change in 5-Mar protein expression in C57BL/6J mouse primary hepatocytes at 400 uM incubated for 8 hrs by relative-quantitation label-free proteomics analysis relative to NVP; type: cell-based; how it was run: as §3
# Hepatocyte [12] = test: Induction of change in FUBP3 protein expression in human primary hepatocytes at 10 uM incubated for 48 hrs by relative-quantitation label-free proteomics analysis relative to NVP; type: cell-based
# How it was run: as §3, with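 “Cryoplateable pooled human” for “Fresh primary”, “(10 mixed-sex donors per pool; three pools),” for “from male C57BL/6J mice aged 8–13 weeks,”, “(10” for “(400”, “(0.1%” for “(0.2%”, “48” for “8”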
# Hepatocyte [13] = test: Induction of change in CYB5A protein expression in human primary hepatocytes at 10 uM incubated for 48 hrs by relative-quantitation label-free proteomics analysis relative to NVP; type: cell-based
# How it was run: as §3, with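 “Cryoplateable pooled human” for “Fresh primary”, “(10 mixed-sex donors per pool; three pools),” for “from male C57BL/6J mice aged 8–13 weeks,”, “(10” for “(400”, “(0.1%” for “(0.2%”, “48” for “8”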
# Hepatocyte [14] = test: Induction of change in MTX2 protein expression in human primary hepatocytes at 10 uM incubated for 48 hrs by relative-quantitation label-free proteomics analysis relative to NVP; type: cell-based
# How it was run: as §3, with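 “Cryoplateable pooled human” for “Fresh primary”, “(10 mixed-sex donors per pool; three pools),” for “from male C57BL/6J mice aged 8–13 weeks,”, “(10” for “(400”, “(0.1%” for “(0.2%”, “48” for “8”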
# Hepatocyte [15] = test: Induction of change in TM9SF1 protein expression in human primary hepatocytes at 10 uM incubated for 48 hrs by relative-quantitation label-free proteomics analysis relative to NVP; type: cell-based
# How it was run: as §3, with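 “Cryoplateable pooled human” for “Fresh primary”, “(10 mixed-sex donors per pool; three pools),” for “from male C57BL/6J mice aged 8–13 weeks,”, “(10” for “(400”, “(0.1%” for “(0.2%”, “48” for “8”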
# Hepatocyte [16] = test: Induction of change in EXOSC1 protein expression in human primary hepatocytes at 10 uM incubated for 48 hrs by relative-quantitation label-free proteomics analysis relative to NVP; type: cell-based
# How it was run: as §3, with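 “Cryoplateable pooled human” for “Fresh primary”, “(10 mixed-sex donors per pool; three pools),” for “from male C57BL/6J mice aged 8–13 weeks,”, “(10” for “(400”, “(0.1%” for “(0.2%”, “48” for “8”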
compound,measurement,setting,value
[2H]C([2H])([2H])c1ccnc2c1NC(=O)c1cccnc1N2C1CC1,Drug metabolism,[1],Metabolite_Detected
same,Drug metabolism,Cytochrome P450 [2],Metabolite_Detected
same,Drug metabolism,Cytochrome P450 [3],Metabolite_Notdetected
same,Drug metabolism,Cytochrome P450 2C8,Metabolite_Detected
same,Drug metabolism,Cytochrome P450 2D6,Metabolite_Detected
same,Drug metabolism,Cytochrome P450 3A4 [4],Metabolite_Detected
same,Drug metabolism,Cytochrome P450 3A4 [5],Metabolite_Detected
same,Drug metabolism,Cytochrome P450 [6],Metabolite_Detected
same,fold change (FC),Hepatocyte [7],4.7
same,fold change (FC),Hepatocyte [8],2.07
same,fold change (FC),Hepatocyte [9],1.6
same,fold change (FC),Hepatocyte [10],1.56
same,fold change (FC),Hepatocyte [11],-2.14
same,fold change (FC),Hepatocyte [12],-1.47
same,fold change (FC),Hepatocyte [13],-1.5
same,fold change (FC),Hepatocyte [14],-1.67
same,fold change (FC),Hepatocyte [15],-1.86
same,fold change (FC),Hepatocyte [16],-2.73
